Assay results from ChEMBL document CHEMBL1151234, “Chemistry of renieramycins. Part 5. Structure elucidation of renieramycin-type derivatives O, Q, R, and S from thai marine sponge Xestospongia species pretreated with potassium cyanide” (J Nat Prod, 2004).

Experiments:
HCT-116 = assay: Cytotoxicity against human HCT116 cells after 4 days; type: functional, cell-based; conditions: HCT-116, 96 h
Outline: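 Single-cell suspension of HCT116 cells seeded at 2 × 10^3 cells/well onto serially diluted test compounds, cultured 4 days. Growth read with a cell counting kit. IC50 taken as the concentration giving 50% growth inhibition versus untreated control.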

QG-56 = assay: Cytotoxicity against human QG56 cells after 4 days; type: functional, cell-based; conditions: QG-56, 96 h

Compound	IC50 (HCT-116) [nM]	IC50 (QG-56) [nM]
C/C=C(/C)C(=O)OC[C@H]1c2c(c(OC(C)=O)c(C)c(OC)c2OC(C)=O)C[C@H]2[C@H]3c4c(c(OC(C)=O)c(C)c(OC)c4OC(C)=O)C[C@@H]([C@H](C#N)N12)N3C	3	7.9
C/C=C(/C)C(=O)OC[C@H]1C2=C(C[C@H]3[C@H]4C5=C(C(=O)C(C)=C(OC)C5=O)[C@H](OC(C)=O)[C@@H]([C@H](C#N)N13)N4C)C(=O)C(C)=C(OC)C2=O	120	300
C/C=C(/C)C(=O)OC[C@H]1c2c(c(OC(C)=O)c(C)c(OC)c2OC(C)=O)C[C@H]2[C@H]3C4=C(C[C@@H]([C@H](C#N)N12)N3C)C(=O)C(C)=C(OC)C4=O	1.9	3.9
C/C=C(/C)C(=O)OC[C@H]1C2=C(C[C@H]3[C@H]4c5c(OC(C)=O)c(OC)c(C)c(OC(C)=O)c5[C@H](OC(C)=O)[C@@H]([C@H](C#N)N13)N4C)C(=O)C(C)=C(OC)C2=O	630	1600
C/C=C(/C)C(=O)OC[C@H]1C2=C(C[C@H]3[C@H]4c5c(O)c(OC)c(C)c(O)c5C(=O)[C@@H]([C@H](C#N)N13)N4C)C(=O)C(C)=C(OC)C2=O [RENIERAMYCIN Q]	59	71
C/C=C(/C)C(=O)OC[C@H]1C2=C(C[C@H]3[C@H]4C5=C(C(=O)C(C)=C(OC)C5=O)[C@H](OC)[C@@H]([C@H](C#N)N13)N4C)C(=O)C(C)=C(OC)C2=O [RENIERAMYCIN R]	23	29
C/C=C(/C)C(=O)OC[C@H]1C2=C(C[C@H]3[C@H]4C5=C(C[C@@H]([C@H](C#N)N13)N4C)C(=O)C(C)=C(OC)C5=O)C(=O)C(C)=C(O)C2=O [RENIERAMYCIN S]	15	26
